Columns and labels:
Pseudomonas aeruginosa [1] = test: Bactericidal activity against Pseudomonas aeruginosa ATCC 9027 assessed as colony forming unit at 2.5 ug/ml measured at 4 hrs by time kill assay (reference value: 1.2 x 10^7 CFU/ml); assay type: functional; details: dose 2.5 µg/ml
In short: (§1)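 Overnight Pseudomonas aeruginosa culture adjusted in Mueller–Hinton broth to about 2.5 × 10⁵ CFU/mL. Compound added at 2.5, 5 or 10 µg/mL, then incubated at 37 °C with shaking (580 rpm) for 22 h. Viable colonies counted on plates at 2, 4, 6, 8 and 22 h. Quantification limit 100 CFU/mL; triplicate.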

Pseudomonas aeruginosa [2] = test: Bactericidal activity against Pseudomonas aeruginosa ATCC 9027 assessed as colony forming unit at 5 ug/ml measured at 8 hrs by time kill assay (reference value: 2.7 x 10^8 CFU/ml); assay type: functional; details: dose 5 µg/ml; in short: as §1
Staphylococcus aureus [3] = test: Bactericidal activity against […] Staphylococcus aureus ATCC 25923 assessed as reduction in colony forming unit at 2.5 ug/ml measured at 2 hrs by time kill assay relative to control; assay type: functional; design: scale not given: the % may be the effect or the level left; details: dose 2.5 µg/ml
In short: (§2)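 S. aureus overnight culture was adjusted in MHB to ~8 × 10⁵ CFU/mL. Compound was added and the mixture incubated at 37 °C with shaking (580 rpm) for 22 h. Aliquots were plated for colony counts at 2, 4, 6, 8 and 22 h, with a quantification limit of 100 CFU/mL. Runs were done in triplicate.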

[4] = Selectivity index, ratio of CC50 for HEK293T cells assessed as reduction in cell viability measured after 24 hrs by MTT assay to MIC for Candida albicans CEMTC 34 assessed as bacterial growth inhibition by CLSI protocol based serial microdilution method; assay type: toxicity; details: human, read-out: Selectivity Index
In short: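 SI = CC₅₀ (HEK293T) / MIC. HEK293T cells were seeded at 20,000/well overnight, then exposed to 10–250 µg/mL in IMDM with 10% FBS for 24 h. MTT was added for 4 h, solubilised with SDS-HCl, and read at 570 nm; duplicates, ≥2 independent runs. MIC came from two-fold dilutions in Sabouraud dextrose broth at ~5 × 10⁵ CFU/mL, 37 °C with shaking, read at 595 nm, in duplicate.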

Staphylococcus aureus [5] = test: Bactericidal activity against […] Staphylococcus aureus ATCC 25923 assessed as reduction in colony forming unit at 5 ug/ml measured at 4 hrs by time kill assay relative to control; assay type: functional; design: scale not given: the % may be the effect or the level left; details: dose 5 µg/ml; in short: as §2

| SMILES | Activity (Pseudomonas aeruginosa [1]) [CFU/ml] | Activity (Pseudomonas aeruginosa [2]) [CFU/ml] | Activity (Staphylococcus aureus [3]) | selectivity ratio at 24 h [4] | Activity (Staphylococcus aureus [5]) [%] |
| --- | --- | --- | --- | --- | --- |
| CCCCCCCCCCCC[N+]12CC[N+](CCC[N+]34CC[N+](CCCCCCCCCCCC)(CC3)CC4)(CC1)CC2 | <100 | <100 |  |  |  |
| CCCCCCCCCCCC[N+]12CC[N+](Cc3ccccc3C[N+]34CC[N+](CCCCCCCCCCCC)(CC3)CC4)(CC1)CC2 | 1300 | <100 | >=99% | 1 | 99.9 |
